# pIC50: −log10 of the molar value. Active and inactive are the calls of the source. No cut-off for these calls is given here. Residues, ends and D or L forms follow the SMILES beside them.
# Legend:
# [1] = target: T1, Prostaglandin G/H synthase 1 (Ovis aries, UniProt P05979); assay: Inhibition of ovine COX1 assessed as reduction in PGH2-derived PGF2alpha using arachidonic acid as substrate preincubated for 10 mins followed by substrate addition measured after 2 mins by enzyme immunoassay
# T1 sequence (P05979 whole entry): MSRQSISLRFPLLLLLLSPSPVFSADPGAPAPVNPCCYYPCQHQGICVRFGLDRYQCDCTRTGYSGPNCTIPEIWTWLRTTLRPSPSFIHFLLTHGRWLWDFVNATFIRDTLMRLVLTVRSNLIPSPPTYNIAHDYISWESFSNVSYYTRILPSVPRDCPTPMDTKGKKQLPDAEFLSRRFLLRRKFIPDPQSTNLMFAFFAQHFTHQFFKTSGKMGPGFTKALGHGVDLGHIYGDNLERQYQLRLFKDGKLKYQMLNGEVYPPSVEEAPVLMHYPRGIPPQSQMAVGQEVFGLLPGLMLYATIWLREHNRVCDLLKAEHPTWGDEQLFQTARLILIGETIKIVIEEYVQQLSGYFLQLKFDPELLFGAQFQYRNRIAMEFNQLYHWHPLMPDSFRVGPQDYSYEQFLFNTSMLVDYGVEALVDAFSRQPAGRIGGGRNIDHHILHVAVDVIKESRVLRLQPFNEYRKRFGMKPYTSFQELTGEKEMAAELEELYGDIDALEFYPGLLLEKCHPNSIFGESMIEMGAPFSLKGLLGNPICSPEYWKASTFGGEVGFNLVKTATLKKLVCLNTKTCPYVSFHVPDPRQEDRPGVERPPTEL
# Procedure, shortened: (§1)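 Ovine COX-1 and human recombinant COX-2 with heme are preincubated with inhibitor for 10 min at 37 °C. Arachidonic acid is then added for 2 min at 37 °C. Prostaglandins are quantified by competitive AChE-tracer EIA, read at 420 nm. Four concentrations (10^-5 to 10^-8 M) are tested in triplicate. IC50 is taken from the dose-response curve of the mean % inhibition.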
# Mus musculus [2] = assay: Analgesic activity in Swiss albino mouse assessed as reduction in capsaicin-induced paw licking at 5 to 10 mg/kg, ip dosed 30 mins before capsaicin injection measured for 10 mins in presence of voltage-gated sodium channel opener veratrine pre-treated 30 mins before compound dosing; type: functional, organism-based
# Procedure, shortened: (§2)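 Mice of either sex (25-35 g), 5 per group. The modulator is given 30 min before the test compound, and capsaicin 30 min after that: substance P 10 µg/kg, L-arginine 40 mg/kg, L-NAME 20 mg/kg, veratrine 125 µg/kg, A23187 20 µg/kg, glipizide 30 µg/kg. Capsaicin is 1.6 μg in 20 μL intraplantar. Paw lickings are counted for 10 min.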
# Mus musculus [3] = assay: Analgesic activity in Swiss albino mouse assessed as reduction in capsaicin-induced paw licking at 5 to 10 mg/kg, ip dosed 30 mins before capsaicin injection measured for 10 mins in presence of nitric oxide precursor L-arginine pre-treated 30 mins before compound dosing; type: functional, organism-based; procedure, shortened: as §2
# Mus musculus [4] = assay: Analgesic activity in Swiss albino mouse assessed as reduction in formalin-induced paw flinches in neurogenic phase at 5 mg/kg, ip dosed 30 mins before formalin injection measured up to 5 mins; type: functional, organism-based
# Procedure, shortened: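 Swiss albino mice of either sex (25-35 g). 20 μL of 2% formalin is injected into the plantar surface of the right hind paw 30 min after treatment. Hind paw flinches are counted for the neurogenic phase (0-5 min) and the inflammatory phase (15-30 min). Results are given as mean ± SEM.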
# Mus musculus [5] = assay: Acute toxicity in Swiss albino mouse assessed as gross behavioral abnormality up to 2000 mg/kg, po administered as single dose through gavage measured continuously for first 4 hrs and periodically for 24 hrs up to 14 days; type: organism-based; details: in vivo
# Procedure, shortened: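 Swiss albino mice of either sex (25-35 g), housed at 22 ± 2 °C on a 12 h light/dark cycle. Per OECD 2001 guidance, groups of three received vehicle or 50, 300 or 2000 mg Kg⁻¹ after 4 h fasting. The animals were watched continuously for the first 4 h and then periodically over 24 h for gross behavioural abnormality.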
# Mus musculus [6] = assay: Acute toxicity in Swiss albino mouse assessed as structural abnormality in myocardium up to 2000 mg/kg, po administered as single dose through gavage measured after 14 days by haematoxylin and eosin staining based assay; type: organism-based; details: in vivo, 336 h
# Procedure, shortened: (§3)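 Mice given vehicle or 50, 300 or 2000 mg Kg⁻¹ after 4 h fasting, three per group, following OECD 2001 guidance. At 14 days, one control animal and one 2000 mg Kg⁻¹ animal were sacrificed. Myocardium, liver and kidney were examined histologically by H and E staining.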
# Mus musculus [7] = assay: Analgesic activity in Swiss albino mouse assessed as reduction in capsaicin-induced paw licking at 5 mg/kg, ip dosed 30 mins before capsaicin injection measured for 10 mins relative to control; type: functional
# Procedure, shortened: (§4)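 Swiss albino mice of either sex (25-35 g), kept at 22 ± 2 °C on a 12 h light/dark cycle with free food and water. 5 animals per group. Capsaicin (1.6 μg in 20 μL) is injected into the plantar surface of the hind paw. Pain is scored as the number of paw lickings over 10 min.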
# Mus musculus [8] = assay: Acute toxicity in Swiss albino mouse assessed as structural abnormality in liver up to 2000 mg/kg, po administered as single dose through gavage measured after 14 days by haematoxylin and eosin staining based assay; type: organism-based; details: in vivo, 336 h; procedure, shortened: as §3
# Mus musculus [9] = assay: Analgesic activity in Swiss albino mouse assessed as reduction in capsaicin-induced paw licking at 5 to 10 mg/kg, ip dosed 30 mins before capsaicin injection measured for 10 mins in presence of nitric oxide synthase inhibitor L-NAME pre-treated 30 mins before compound dosing; type: functional, organism-based; procedure, shortened: as §2
# Mus musculus [10] = assay: Antiinflammatory activity in Swiss albino mouse assessed as reduction in carrageenan-induced paw edema by measuring paw thickness at 5 mg/kg, ip dosed 30 mins before carrageenan injection measured up to 300 mins by vernier calliper method relative to control; type: functional
# [11] = target: Prostaglandin G/H synthase 1 (Homo sapiens) (UniProt P23219); assay: Binding affinity to COX1 (unknown origin) at 100 uM by isothermal titration calorimetry
# Procedure, shortened: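 Isothermal titration calorimetry in HEPES buffer, pH 7.4. The ligand stock is 100 μM in ethanol/HEPES (1:99). The syringe is stirred at 500 rpm and delivers 19 injections of 2 μL into the enzyme-containing cell at 120 s intervals. Heats from buffer-only control titrations are subtracted. The fit gives Ka, ΔH and ΔS. Run in triplicate.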
# Mus musculus [12] = assay: Analgesic activity in Swiss albino mouse assessed as reduction in capsaicin-induced paw licking at 5 to 10 mg/kg, ip dosed 30 mins before capsaicin injection measured for 10 mins in presence of substance P pre-treated 30 mins before compound dosing; type: functional, organism-based; procedure, shortened: as §2
# Mus musculus [13] = assay: Analgesic activity in Swiss albino mouse assessed as reduction in capsaicin-induced paw licking at 5 to 10 mg/kg, ip dosed 30 mins before capsaicin injection measured for 10 mins; type: functional, organism-based; procedure, shortened: as §4
# [14] = Selectivity index, ratio of IC50 for ovine COX1 to IC50 for human recombinant COX2; procedure, shortened: as §1
# Mus musculus [15] = assay: Analgesic activity in Swiss albino mouse assessed as reduction in capsaicin-induced paw licking at 5 to 10 mg/kg, ip dosed 30 mins before capsaicin injection measured for 10 mins in presence of ATP-sensitive potassium channel blocker glipizide pre-treated 30 mins before compound dosing; type: functional, organism-based; procedure, shortened: as §2
# Chain of Prostaglandin G/H synthase 1 (Homo sapiens) (P23219 whole entry): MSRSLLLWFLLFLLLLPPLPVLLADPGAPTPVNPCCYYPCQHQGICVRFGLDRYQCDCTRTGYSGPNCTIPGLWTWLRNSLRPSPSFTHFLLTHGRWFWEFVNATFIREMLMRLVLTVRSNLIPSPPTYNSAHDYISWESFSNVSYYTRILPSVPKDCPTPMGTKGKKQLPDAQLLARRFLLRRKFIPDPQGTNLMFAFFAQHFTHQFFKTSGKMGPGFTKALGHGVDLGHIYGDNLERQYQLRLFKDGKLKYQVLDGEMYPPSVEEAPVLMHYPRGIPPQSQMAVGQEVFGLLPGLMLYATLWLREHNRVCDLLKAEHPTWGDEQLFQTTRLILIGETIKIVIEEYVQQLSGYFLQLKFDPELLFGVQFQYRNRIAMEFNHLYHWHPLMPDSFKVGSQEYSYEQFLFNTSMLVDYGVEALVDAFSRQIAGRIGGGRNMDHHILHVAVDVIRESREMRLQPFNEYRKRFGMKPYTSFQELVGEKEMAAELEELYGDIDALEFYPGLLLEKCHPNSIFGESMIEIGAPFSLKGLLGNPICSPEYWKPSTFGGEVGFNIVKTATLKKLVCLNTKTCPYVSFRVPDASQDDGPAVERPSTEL
smiles,measurement,setting,value
COC(=O)[C@H](CC(C)C)NC(=O)[C@H](Cc1ccccc1)NC(=O)CNC(=O)CN (H-GGFL-OMe),pIC50,[1],5.22
same,Activity,Mus musculus [2],Active
same,Activity,Mus musculus [3],inactive
same,Activity,Mus musculus [4],inactive
same,Activity,Mus musculus [5],Non-toxic
same,Activity,Mus musculus [6],Non-toxic
same,inhibition in vivo at 5 mg/kg,Mus musculus [7],80%
same,Activity,Mus musculus [8],Non-toxic
same,Activity,Mus musculus [9],Active
same,inhibition in vivo at 5 mg/kg,Mus musculus [10],60%
same,Ka,[11],0.41 ×10³ /M
same,Activity,Mus musculus [12],inactive
same,Activity,Mus musculus [13],Active
same,Ratio IC50,[14],100
same,Activity,Mus musculus [15],Active

# — ChEMBL document CHEMBL3808358, “Rational Design of Small Peptides for Optimal Inhibition of Cyclooxygenase-2: Development of a Highly Effective Anti-Inflammatory Agent” (J Med Chem, 2016)
